Thrombin inh – human alpha-thrombin inhibitors, primary screen, counter-screen for coagulation protease inhibitor project, biochemical, 1536-well, fluorogenic AMC substrate; hit rate 0.26% among 220,000; inhibition, % at 5 µM; Boc-VPR-AMC fluorogenic substrate cleavage; Prothrombin (Homo sapiens), P00734;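 active = inhibition at or above 40%; inactive = inhibition below 40%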
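Test system: human alpha-thrombin; medium: pH 7.5 Tris-saline with Tween 20; times: reaction at room temperature; signal: AMC fluorescence at 355 nm excitation and 460 nm emission; also added: Boc-VPR-AMC substrate, 15 µM final; dosing: one concentration per compound, 5 µM, with 0.2% DMSO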
FXIa inh 1536 – human FXIa protease inhibitors, primary screen, biochemical, 1536-well; purified FXIa, Boc-Glu-Ala-Arg-AMC fluorogenic substrate; inhibition, % at 5 µM; hit rate 0.14% among 220,000; AID 798, 2007;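 active = inhibition of at least 40%; inactive = inhibition below 40%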;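 note: fluorescence of freed AMC excited at 355 nm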
hK5 inh – human KLK5 protease inhibitors, primary screen, biochemical, 1536-well; Kallikrein-5 (Homo sapiens), Q9Y337; recombinant hK5, fluorogenic AMC substrate cleavage; inhibition, % at 5 µM; hit rate 0.59% among 210,000; AID 873, 2007;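 active = inhibition of 40% or more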
Target sequence (Q9Y337 67-293 limits assumed): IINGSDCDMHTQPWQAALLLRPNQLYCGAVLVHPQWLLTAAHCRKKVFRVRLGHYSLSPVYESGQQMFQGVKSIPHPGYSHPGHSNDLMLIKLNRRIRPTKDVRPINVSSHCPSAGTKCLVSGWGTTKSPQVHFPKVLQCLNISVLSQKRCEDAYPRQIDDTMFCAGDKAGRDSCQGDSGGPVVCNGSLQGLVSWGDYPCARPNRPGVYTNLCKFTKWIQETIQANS
m-calpain inh – inhibitors of pig calpain II, primary screen, biochemical, fluorogenic peptide substrate, 1536-well | purified calpain II, 30 min | hit rate 0.37% among 220,000 | inhibition, % at 16 µM;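 active = inhibition above about 50%, limit read from the data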
Furin inh – human furin inhibitors, primary screen, biochemical, fluorescence intensity | P09958 | purified furin, fluorogenic substrate cleavage | inhibition, % at 20 µM or 30 µM | hit rate 0.061% among 220,000; in the data active = inhibition above about 25%
FXIIa inh – human FXIIa protease inhibitors, primary screen, biochemical, 1536-well. hit rate 0.3% among 220,000. purified FXIIa, Boc-QGR-AMC fluorogenic substrate, 2 h. inhibition, % at 5 µM. AID 800, 2007. Coagulation factor XII (Homo sapiens), P00748; in the data active = inhibition above about 40%
Of the large screens only hits and unclear results are named; the others gave an inactive call. Hits are enriched below; roughly 1.4% of the tested compounds scored in any of these assays.

COC(=O)CCSCC(=O)Nc1ccc(S(=O)(=O)N2CCOCC2)cc1OC	none
O=C(COC(=O)c1cc(Br)ccc1O)Nc1cc(S(=O)(=O)N2CCCC2)ccc1Cl	Thrombin inh 45.3
O=[N+]([O-])c1ccc(NC(=S)NCCc2ccc(Cl)cc2)cc1	m-calpain inh 68
CCOc1ccccc1OCCCC(=O)N(C)CC(=O)Nc1cc(C)ccc1C	none
Cc1ccc(C(=O)OCC(=O)NC(=O)c2cccn2C)cc1	none
CC(C(=O)NCc1ccccn1)N1C(=O)c2ccccc2C1=O (stereo not given)	Thrombin inh 104
O=c1[nH]c(-[n+]2ccccc2)c(/C=N/NC([S-])=Nc2ccccc2)s1	hK5 inh 44
CCCCn1nc(C(=O)Nc2cc(S(=O)(=O)N(C)C)ccc2C)c2ccccc2c1=O	none
CCOP(=O)(OCC)C(Nc1ccccc1)c1ccccc1C(F)(F)F (stereo not given)	none
Cc1ccc(S(=O)(=O)NCC(=O)OCC(=O)Nc2ncc(Cl)cc2Cl)cc1	FXIIa inh 71.3
Cc1ccccc1Cn1c(=O)n(CC2CCC(C(=O)NCCc3ccccc3)CC2)c(=O)c2ccccc21 (stereo not given)	m-calpain inh 66
COc1ccc(-c2nc(NC(=O)CCNC(=O)c3ccco3)sc2C)cc1	m-calpain inh 52
O=C(Cc1cn(Cc2cccc(Cl)c2)c2ccccc12)N1CCCC1	m-calpain inh 52.2
Clc1ccc2nc(-c3ccccn3)c(Nc3ccc4c(c3)OCO4)n2c1	m-calpain inh 56.0
O=C(CCCCn1c(=O)c2ccccc2n(CC(=O)NC2CCCC2)c1=O)NCc1ccco1	m-calpain inh 68
COc1ccc(-c2ccc(CCC(=O)O)n2-c2ccccc2O)cc1	Thrombin inh 58.5
Cc1ccc(-c2c[n+](CC(=O)Nc3nc(-c4ccccc4)cs3)c3n2CCC3)cc1	none
CC(=O)NC1CCCN(O)C(=O)/C=C(\C)CCOC(=O)C(NC(C)=O)CCCN(O)C(=O)/C=C(\C)CCOC(=O)C(NC(C)=O)CCCN(O)C(=O)/C=C(\C)CCOC1=O (stereo not given)	none
NC(=O)CSc1cn(Cc2ccccc2)c2ccccc12	none
CCCN(CCC)C(=O)CC(c1ccccc1)c1cc(Br)ccc1O (stereo not given)	m-calpain inh 73.6
Cc1c(NC(=O)c2ccc(Cl)c(S(=O)(=O)N3CCOCC3)c2)c(=O)n(-c2ccccc2)n1C	Furin inh 30
Cc1ccccc1NC(=O)Cn1c(O)c(N=NC(=O)c2ccccc2O)c2ccccc21	hK5 inh 65.5
Cc1c(C(=O)N2CCC(C(N)=O)CC2)sc(N)c1C#N	Thrombin inh 104.0, hK5 inh 106.9
CCn1c(SCc2ccc(F)cc2)nnc1C1CCN(S(=O)(=O)c2ccc(OC)cc2)CC1	m-calpain inh 59.2
Brc1cc(Cc2nnc(-c3ccccc3)o2)c(Br)s1	none
CCCOP(=O)(c1ccc(N(C)C)cc1)C(O)c1ccncc1 (stereo not given)	Thrombin inh 66
CCOC(=O)c1sc2ccc(S(=O)(=O)N3CCOCC3)cc2c1N	hK5 inh 56
CCOC(=O)C1=C(CC)Nc2ccccc2N=C1NC(=O)Cn1cnc2ccccc2c1=O	none
CSc1nc(SCC(=O)O)c2sc3nc(-c4ccccc4)c4c(c3c2n1)CCC4	m-calpain inh 90
CCC(C)NCCOCCOc1ccc(Cl)cc1Br (stereo not given)	none
Cc1cccc(CCNC(=O)C2CCC(=O)N2Cc2ccc(F)cc2)c1 (stereo not given)	none
Cc1ccc(C(=O)N[C@@H](C)CN2C3=NC[C@H](C)N3C[C@H]2Cc2ccc(O)cc2)cc1Br	none
CCOC(=O)c1nc(C)nc(Sc2n[nH]c(-c3ccc(C(C)(C)C)cc3)n2)c1C	none
O=C1c2[nH]nc(-c3ccccc3O)c2C(c2ccccc2F)N1Cc1ccco1 (stereo not given)	hK5 inh 41
Cc1cccc(/C=C/C(=O)c2ccc(N3CCOCC3)cc2)c1	m-calpain inh 53.3
CCCCCC(=O)Nc1ccc2ccccc2c1	hK5 inh 124.2
CCc1nnc(NC(=O)CSc2nnc(-c3ccccc3OC)n2-c2ccccc2)s1	none
O=c1oc(-c2ccccc2NS(=O)(=O)c2ccc3ccccc3c2)nc2ccccc12	hK5 inh 58.9
CC1CC(C)(C)NC(=S)N1CCC(=O)N1CCc2ccccc2C1 (stereo not given)	none
Cc1ccc(S(=O)(=O)N2CCCCC2)cc1NC(=O)COC(=O)c1ccc2c(c1)OCO2	m-calpain inh 55.5
CCN(CC)S(=O)(=O)c1cc(NS(=O)(=O)c2ccccc2)ccc1C	m-calpain inh 56.0
COc1ccc(OC)c(S(=O)(=O)N2CCCC(C)C2)c1 (stereo not given)	FXIa inh 1536 49.0
CSc1ccccc1NC(=O)c1cc2ncc(Br)cn2n1	none
CCOC(=O)C1CN(S(=O)(=O)c2ccc(C)cc2)C1	m-calpain inh 52.9
CCOP(=O)(OCC)c1nc(-c2ccc(Cl)cc2Cl)oc1N1CCOCC1	none
Nc1nc(Nc2ccccc2F)nc(N2CCOCC2)c1[N+](=O)[O-]	none
O=C(CSc1nnc(-c2ccccc2)c(-c2ccccc2)n1)Nc1ccc(Br)cn1	Thrombin inh 62
Cc1ccc(C(=O)CSc2nc(C)cc(C)c2C(N)=O)cc1	Thrombin inh 104, hK5 inh 49
CC(=O)NC(Cc1cccc(F)c1)C(=O)NC1CCN(c2nnnn2-c2ccccc2)CC1 (stereo not given)	none
Cc1ccc(Nc2nc(=O)c3cccnc3s2)c(Br)c1	none
N/C(=N\OC(=O)COc1ccc(Cl)cc1Cl)c1ccncc1	none
O=C(C[n+]1cc(-c2ccccc2)n2c1CCC2)Nc1nc(-c2ccccc2)cs1	hK5 inh 41.6, FXIIa inh 40.9
C=CCN1C(=O)C(C(C)CC)NC1=S (stereo not given)	Thrombin inh 40.7, hK5 inh 87.7
COc1ccc(C)cc1Nc1ccc(C(=O)O)cc1[N+](=O)[O-]	none (no result: hK5 inh)
CCOC(=O)c1[nH]c2ccccc2c1NC(=S)Nc1ccccc1	Thrombin inh 43
Cc1ccc(C)c(N2CCN(C(=O)Cc3cn(C)c4ccccc34)CC2)c1	none
N=c1sccn1CC(=O)Nc1ccc(SC(F)F)cc1	none
Cc1ccc(C(=O)Oc2ccc(C(=O)COC(=O)C3CC(=O)N(Cc4ccco4)C3)cc2)cc1 (stereo not given)	none
COc1ccc(OC)c(/C=N/Nc2cc(C)nc(N3CCOCC3)n2)c1	hK5 inh 58, FXIIa inh 40
O=C1CN(C(=O)COc2ccc(F)cc2Cl)c2ccccc2N1	hK5 inh 54.1
COc1cc(/C=C2\SC(=O)NC2=O)ccc1Oc1ccc([N+](=O)[O-])cn1	none
O=C(NCc1cccnc1)C1CCC(CNS(=O)(=O)c2ccc(Cl)cc2)CC1 (stereo not given)	m-calpain inh 55.2
CC(C)CC(=O)Nc1nnc(SCC(=O)Nc2ccc(F)cc2)s1	m-calpain inh 54
O=C(CCn1c(=O)c2ccccc2n(CC(=O)NC2CCCC2)c1=O)NCc1ccco1	none
